Measurements from paper PMC6873108 (Journal of Medicinal Chemistry, 2019).
Entries after “also recorded” stand apart in the source; their conditions may differ.

Experiments:
[1] = biological target: T1, LecBPA14 (Pseudomonas aeruginosa, UniProt A0A0H2ZE85); conditions: read-out: LecBPA14 IC50; previously published; cited from earlier work
T1 sequence (A0A0H2ZE85 2-115): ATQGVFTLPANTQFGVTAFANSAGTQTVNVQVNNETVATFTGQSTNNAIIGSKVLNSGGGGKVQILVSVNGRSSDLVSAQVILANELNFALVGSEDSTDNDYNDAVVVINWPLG

[2] = Plasma stability assay; assay type: in vitro ADME, mouse; conditions: 25 μM, 37 °C, period of 120 min
Outline: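 Test compound (DMSO stock) spiked into mouse plasma (pH 7.4) at final 25 μM and incubated at 37 °C. Samples taken at 0, 15, 30, 60, 90 and 120 min, extracted with methanol containing internal standard (5 min shaking), centrifuged, and supernatants analyzed by reversed-phase C18 HPLC (water/acetonitrile + 0.1% formic acid gradient). Controls were procaine, propoxycaine and procainamide at 250 μM.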

[3] = test system: mCherry-expressing P. aeruginosa; assay: Bacterial growth by total fluorescence intensity; assay type: cell-based, Pseudomonas aeruginosa; conditions: 100 μM, 23 h, vs DMSO control
[4] = biological target: T1, LecBPA14; conditions: ITC, 25 °C, mean
[5] = biological target: LecBPAO1 (Pseudomonas aeruginosa, UniProt Q9HYN5); assay: Isothermal titration calorimetry; assay type: binding; conditions: ITC, 25 °C, mean
Chain of LecBPAO1 (Q9HYN5 2-115 limits assumed): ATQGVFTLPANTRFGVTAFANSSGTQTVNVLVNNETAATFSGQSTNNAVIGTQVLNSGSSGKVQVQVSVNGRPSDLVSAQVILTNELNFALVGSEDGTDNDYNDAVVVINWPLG

[6] = test system: Hep G2 cells; assay: MTT assay; assay type: cell-based, human; conditions: up to 100 μM, 24 h
Outline: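 Hep G2 cells grown in DMEM + 10% heat-inactivated FCS (37 °C, 5% CO2) to 75% confluency, then exposed 24 h to compound (0.01–100 μM; DMSO stock diluted in PBS, final 0.1% DMSO). Controls: vehicle, medium, and cells lysed with 0.5% Triton X-100. After two washes, MTT (final 1 mg/mL) for 3 h, then 0.04 M HCl/2-propanol for 15 min at room temperature. A560 read against 670 nm reference; normalized as (A–B)/(C–B) to Triton and vehicle controls.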

[7] = Plasma protein binding; assay type: in vitro ADME, mouse; conditions: murine plasma, 100 μM, 37 °C, 2 h
[8] = test system: P. aeruginosa PA14; conditions: vs DMSO control; cited from earlier work
[9] = mice; as reported; cited from earlier work
[10] = cited from earlier work

## COc1ccc(/C=C/C(=O)NC[C@H]2O[C@@H](C)[C@@H](O)[C@@H](O)[C@@H]2O)cc1OC [Compound 5]
[1]
  IC50: 2.8 µM

## Cc1cc(S(=O)(=O)NC[C@H]2O[C@@H](C)[C@@H](O)[C@@H](O)[C@@H]2O)c(C)s1 [Compound 22, N-β-L-Fucopyranosylmethyl 2,5-Dimethyl-3-thiophenesulfonamide]
[2]
  stability in murine plasma: fully stable
[3]
  bacterial growth (total fluorescence intensity): comparable densities
[4]
  -TΔS LecBPA14: 0.789 kcal/mol
  ΔH LecBPA14: -9.66 kcal/mol
[5]
  -TΔS LecBPAO1: 3.23 kcal/mol
  ΔH LecBPAO1: -11.3 kcal/mol

## C[C@@H]1O[C@H](CNS(=O)(=O)c2ccc(C#Cc3ccccc3)s2)[C@@H](O)[C@H](O)[C@@H]1O [Compound 29, N-β-L-Fucopyranosylmethyl 5-Phenylethynyl-2-thiophenesulfonamide]
[6]
  toxicity to Hep G2 cells (in words): weak toxicity; also recorded: moderate mammalian cytotoxicity
[2]
  stability in murine plasma: fully stable
[3]
  bacterial growth (total fluorescence intensity): comparable densities
[7]
  plasma protein binding (in words): highly bound; also recorded: very high plasma protein binding

## Cc1ccc(S(=O)(=O)NC[C@H]2O[C@@H](C)[C@@H](O)[C@@H](O)[C@@H]2O)s1 [Compound 23, N-β-L-Fucopyranosylmethyl 5-Methyl-2-thiophenesulfonamide]
[2]
  stability in murine plasma: fully stable

## Cc1oncc1S(=O)(=O)NC[C@H]1O[C@@H](C)[C@@H](O)[C@@H](O)[C@@H]1O [Compound 17, N-β-L-Fucopyranosylmethyl 5-Methyl-4-isoxazolesulfonamide]
[2]
  stability in murine plasma: fully stable

## CO[C@H]1O[C@H](CO)[C@@H](O)[C@H](O)[C@@H]1O [Compound 1, methyl α-D-mannoside]
[8]
  effect on biofilm formation: nonsignificant effect

## C[C@@H]1O[C@H](CNS(=O)(=O)c2cc(Cl)c(Cl)s2)[C@@H](O)[C@H](O)[C@@H]1O [Compound 27, N-β-L-Fucopyranosylmethyl 4,5-Dichloro-2-thiophenesulfonamide]
[2]
  stability in murine plasma: fully stable

## Cc1cc(C)c(S(=O)(=O)NC[C@H]2O[C@@H](C)[C@@H](O)[C@@H](O)[C@@H]2O)c(C)c1 [Compound 6]
[9]
  toxicity in a murine pharmacokinetics model: nontoxic
[10]
  metabolic stability against liver microsomes and murine plasma: good metabolic stability

## C[C@@H]1O[C@H](CNS(=O)(=O)c2cccs2)[C@@H](O)[C@H](O)[C@@H]1O [Compound 7]
[9]
  toxicity in a murine pharmacokinetics model: nontoxic
[10]
  metabolic stability against liver microsomes and murine plasma: good metabolic stability

## CO[C@@H]1O[C@@H](C)[C@@H](O)[C@@H](O)[C@@H]1O [Compound 42, methyl α-L-fucoside]
[8]
  effect on biofilm formation: nonsignificant effect
